Consider 27 molecules from ChEMBL document CHEMBL1157420, “2-phenyl-4-piperazinylbenzimidazoles: orally active inhibitors of the gonadotropin releasing hormone (GnRH) receptor” (Bioorg Med Chem, 2008).

The structures appear in SMILES notation. pIC50: −log10 of the molar value.

Test [1] has as its target T1, Gonadotropin-releasing hormone receptor (Homo sapiens, UniProt P30968).
T1 sequence (P30968 whole entry): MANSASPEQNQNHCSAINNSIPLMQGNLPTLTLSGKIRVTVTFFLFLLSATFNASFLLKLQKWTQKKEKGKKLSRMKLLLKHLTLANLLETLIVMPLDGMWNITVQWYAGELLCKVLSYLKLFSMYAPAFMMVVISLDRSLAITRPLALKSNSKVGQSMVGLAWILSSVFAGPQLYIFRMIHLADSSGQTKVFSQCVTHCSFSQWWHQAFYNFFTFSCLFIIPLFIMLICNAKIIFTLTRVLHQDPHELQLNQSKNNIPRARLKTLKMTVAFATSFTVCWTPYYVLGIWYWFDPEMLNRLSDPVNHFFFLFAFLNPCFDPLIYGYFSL
The test can be described thus: Antagonist activity at human recombinant GnRH receptor assessed as reduction in (D-Trp6)LHRH-induced myo-(1,2)-[3H]inositol production. Type of test: functional. In outline:
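Recombinant cells expressing human GnRH receptor, pre-labeled with myo-(1,2)-3H-inositol, incubated 1 h in medium with lithium chloride and D-Trp6-LHRH, with or without antagonist. Cells then lysed and labeled inositol phosphates separated from inositol by […] and counted. Run in triplicate, repeated in three independent experiments; IC50 derived.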

In test [2] the target is T2, Gonadotropin-releasing hormone receptor (Rattus norvegicus, UniProt P30969).
T2 sequence (P30969 whole entry): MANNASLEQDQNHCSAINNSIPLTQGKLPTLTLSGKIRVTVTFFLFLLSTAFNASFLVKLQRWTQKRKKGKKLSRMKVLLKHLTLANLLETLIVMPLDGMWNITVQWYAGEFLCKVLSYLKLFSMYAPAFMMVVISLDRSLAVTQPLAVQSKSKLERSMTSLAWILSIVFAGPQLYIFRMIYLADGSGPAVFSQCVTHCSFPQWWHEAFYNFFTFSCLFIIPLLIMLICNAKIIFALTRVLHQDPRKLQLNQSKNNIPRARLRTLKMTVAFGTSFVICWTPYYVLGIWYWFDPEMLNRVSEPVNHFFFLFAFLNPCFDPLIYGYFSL
In words: Displacement of [125I]-(D-Trp6)LHRH from rat recombinant GnRH receptor. In outline: (§1)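 Membranes from recombinant cells expressing human or rat GnRH receptor, made in 25 mM Tris-Cl pH 7.4 with 0.1% sodium azide and 0.1% BSA. 50 μg protein incubated with about 50,000 cpm 125I-(D-Trp6)-LHRH for 2 h at 4 °C, with increasing unlabeled competitor. Filtered on BSA-presoaked glass-fiber filters, washed twice, counted by gamma counter. Percent inhibition and IC50 derived.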

Test [3] concerns the target T1, Gonadotropin-releasing hormone receptor. In words: Displacement of [125I]-(D-Trp6)LHRH from human recombinant GnRH receptor. The essentials: as §1
Test [4] deals with T3, Gonadotropin-releasing hormone receptor (Homo sapiens) (UniProt P30968).
T3 sequence (whole entry): T1 sequence (P30968 whole entry)
The test can be described thus: Displacement of [125I]-(D-Trp6)LHRH from human recombinant GnRH receptor at 10 uM. In outline: as §1

In the case of `CC(C)(C)c1ccc(-c2nc3c(N4CCN(CCOc5cccc6nc(C(F)(F)F)[nH]c56)CC4)cccc3[nH]2)cc1`, the pIC50 was 5.92 in test [1], 6.15 in test [2] and 7.30 in test [3].
As for `FC(F)(F)c1nc2c(N3CCN(CCOc4ccc5[nH]c(=S)[nH]c5c4)CC3)cccc2[nH]1`, the pIC50 in test [3] is 5.35.
For the molecule `S=c1[nH]c2cccc(OCCN3CCN(c4cccc5nccnc45)CC3)c2[nH]1`, the Activity in test [4] was determined as 1%.
Consider `Cc1ccc(-c2nc3c(N4CCN(CCOc5cccc6[nH]c(=S)[nH]c56)CC4)cccc3[nH]2)cc1`, for which the pIC50 is 5.55 in test [1] and 5.89 in test [3].
Take `FC(F)(F)c1nc2c(N3CCN(Cc4cccc5[nH]c(=S)[nH]c45)CC3)cccc2[nH]1`: the pIC50 in test [1] was 5.47; in test [2], 4.29; in test [3], 6.24.
The corresponding values for `CCc1ccc(-c2nc3c(N4CCN(CCOc5cccc6nc(C(F)(F)F)[nH]c56)CC4)cccc3[nH]2)cc1` are 5.64, 5.28 and 6.66.
Regarding `FC(F)(F)c1nc2c(N3CCN(CCCc4cccc5nc(C(F)(F)F)[nH]c45)CC3)cccc2[nH]1`, the Activity in test [4] came out at 42%.
Take `FC(F)(F)c1nc2c(N3CCN(Cc4cccc5nc(C(F)(F)F)[nH]c45)CC3)cccc2[nH]1`: the results for the negative logarithm of the IC50 (pIC50) in test [1], in test [2] and in test [3] were 4.68, 4.19 and 5.02, respectively.
For the molecule `Cn1c(C(F)(F)F)nc2c(N3CCN(CCOc4cccc5[nH]c(=S)[nH]c45)CC3)cccc21`, the Activity in test [4] came out at 8%.
For the molecule `Cn1c(C(F)(F)F)nc2c(N3CCN(CCOc4cccc5[nH]c(C(F)(F)F)nc45)CC3)cccc21`, the Activity in test [4] worked out at 5%.
As to `FC(F)(F)c1nc2c(N3CCN(CCc4cccc5nc(C(F)(F)F)[nH]c45)CC3)cccc2[nH]1`, the Activity in test [4] was 26%.
Consider `FC(F)(F)C(F)(F)c1nc2c(N3CCN(CCOc4cccc5[nH]c(=S)[nH]c45)CC3)cccc2[nH]1`, for which the pIC50 in test [2] is less than 4.00; in test [3] it was 5.20.
As to `O=C(COc1cccc2[nH]c(=S)[nH]c12)N1CCN(c2cccc3[nH]c(C(F)(F)F)nc23)CC1`, in test [4], the Activity is 24%.
On the same count and under the same terms, the result for `Cc1cccc(-c2nc3c(N4CCN(CCOc5cccc6[nH]c(=S)[nH]c56)CC4)cccc3[nH]2)c1` reads 47%; that for `S=c1[nH]c2cccc(OCCN3CCN(c4cccc5[nH]cnc45)CC3)c2[nH]1`, 5%; that for `FC(F)(F)c1nc2cc(N3CCN(CCOc4cccc5[nH]c(=S)[nH]c45)CC3)ccc2[nH]1`, 11%.
With `S=c1[nH]c2cccc(OCCN3CCN(c4cccc5[nH]c(-c6ccccc6)nc45)CC3)c2[nH]1`, the pIC50 in test [3] is 4.96.
As to `FC(F)(F)c1nc2c(N3CCN(CCc4cccc5[nH]c(=S)[nH]c45)CC3)cccc2[nH]1`, the Activity in test [4] amounted to 51%.
Take `O=c1[nH]c2cccc(N3CCN(CCOc4cccc5[nH]c(=S)[nH]c45)CC3)c2[nH]1`: the Activity in test [4] worked out at 6%.
For `CCc1ccc(-c2nc3c(N4CCN(CCOc5cccc6[nH]c(=S)[nH]c56)CC4)cccc3[nH]2)cc1`, the negative-log IC50 (pIC50) in test [1] was 6.19; in test [2], 5.41; in test [3], 6.92.
Take `CC(C)(C)c1ccc(-c2nc3c(N4CCN(Cc5ccc6ccccc6c5)CC4)cccc3[nH]2)cc1`: the Activity in test [4] amounted to 7%.
In the case of `O=c1[nH]c2cccc(N3CCN(CCOc4cccc5nc(C(F)(F)F)[nH]c45)CC3)c2[nH]1`, the Activity in test [4] turned out to be 8%.
Regarding `Cc1ccc(-c2nc3c(N4CCN(CCOc5cccc6[nH]c(=S)[nH]c56)CC4)cccc3[nH]2)c(C)c1`, in test [3], the pIC50 is 5.92.
Consider `FC(F)(F)c1nc2cccc(OCCN3CCN(c4cccc5[nH]c(=S)[nH]c45)CC3)c2[nH]1`, for which, in test [4], the Activity is 42%.
On the same count and under the same terms, the figure for `CC(C)(C)c1ccc(-c2nc3c(N4CCN(Cc5ccccc5)CC4)cccc3[nH]2)cc1` is 6%; for `O=c1[nH]c2cccc(N3CCN(CCOc4cccc5[nH]c(=S)[nH]c45)CC3)c2[nH]c1=O` it is 9%.
On the same count and under the same terms, the result for `Cc1nc2c(N3CCN(CCOc4cccc5[nH]c(=S)[nH]c45)CC3)cccc2[nH]1` reads 10%.
